Data as given in ChEMBL document CHEMBL1150404, “Synthesis, alpha 1-adrenoceptor antagonist activity, and SAR study of novel arylpiperazine derivatives of phenytoin” (Bioorg Med Chem, 2008).

Molecular target: not listed separately
Test: Displacement of [3H]clonidine from alpha-2-adrenoceptor in Wistar rat cerebral cortex membrane
Type: tissue-based
Method in brief: (§1)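 Rat brain homogenised in ice-cold 50 mM Tris–HCl pH 7.6, centrifuged twice at 20,000g for 20 min at 0–4 °C. Membranes incubated with [3H]prazosin 0.2 nM (α1) or [3H]clonidine 2 nM (α2) and 7–8 test concentrations (10^-11–10^-4 M). Filter-bound radioactivity counted by liquid scintillation; duplicates; curve-fitted, Ki by Cheng–Prusoff.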

Row | Ki [nM] | SMILES
1 | 449 | COC(=O)C(C)N1C(=O)N(CC(O)CN2CCN(c3ccccc3OC)CC2)C(c2ccccc2)(c2ccccc2)C1=O (stereo not given)
2 | 800 | COC(=O)CN1C(=O)N(CC(O)CN2CCN(c3ccccc3OC)CC2)C(c2ccccc2)(c2ccccc2)C1=O (stereo not given)
3 | 535 | CCOc1ccccc1N1CCN(CC(O)CN2C(=O)N(C)C(=O)C2(c2ccccc2)c2ccccc2)CC1 (stereo not given)

Tested on: not listed separately
Test: Antagonist activity at alpha-1-adrenoceptor in Wistar rat thoracic aorta assessed as inhibition of phenylephrine-induced contraction
Type: functional, tissue-based
Method in brief: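 Male Wistar rats (200–350 g), thiopental 75 mg/kg ip; endothelium-denuded thoracic aorta rings (~4 mm) in Krebs–Henseleit, 37 °C, pH 7.4, O2/CO2 19:1. Cumulative phenylephrine curves (3·10^-9–3·10^-6 M) before and after 20 min with one of 3–4 antagonist concentrations per ring; 60 min recovery between curves.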

Row | SMILES | pKb
4 | COC(=O)C(C)N1C(=O)N(CC(O)CN2CCN(c3ccccc3OC)CC2)C(c2ccccc2)(c2ccccc2)C1=O (stereo not given) | 7.084
5 | CCOc1ccccc1N1CCN(CC(O)CN2C(=O)N(C)C(=O)C2(c2ccccc2)c2ccccc2)CC1 (stereo not given) | 7.022

Molecular target: not listed separately
Test: Displacement of [3H]prazosin from alpha-1-adrenoceptor in Wistar rat cerebral cortex membrane
Type: tissue-based
Method in brief: as §1

Row | SMILES | Ki [nM]
6 | COC(=O)C(C)N1C(=O)N(CC(O)CN2CCN(c3ccccc3OC)CC2)C(c2ccccc2)(c2ccccc2)C1=O (stereo not given) | 104
7 | COc1ccccc1N1CCN(CCN2C(=O)C3Nc4ccccc4C3N=C2C)CC1 (stereo not given) | 0.5
8 | COc1cc2nc(N3CCN(C(=O)c4ccco4)CC3)nc(N)c2cc1OC [PRAZOSIN] | 0.24
9 | COc1ccc(Cl)cc1N1CCN(CCN2C(=O)C3Nc4ccccc4C3N=C2C)CC1 (stereo not given) | 0.5
10 | COc1ccccc1N1CCN(CCCn2nc(-n3ccnc3)ccc2=O)CC1 | 0.2
11 | COc1ccccc1N1CCN(CCCCCCn2nc(-n3ccc4ccccc43)ccc2=O)CC1 | 0.2
12 | COc1ccccc1N1CCN(C(C)CCN2C(=O)NC3c4ccccc4SC3C2=O)CC1 (stereo not given) | 0.1
13 | COc1ccccc1N1CCN(C(C)CN2C(=O)C3Nc4ccccc4C3N(C)C2=O)CC1 (stereo not given) | 0.1
14 | COc1ccccc1N1CCN(C(C)CN2C(=O)C3Sc4ccccc4C3N(C)C2=O)CC1 (stereo not given) | 0.1
15 | COc1ccccc1N1CCN(CCCN2C(=O)NC3c4ccccc4N(C)C3C2=O)CC1 (stereo not given) | 0.1
16 | COc1ccccc1N1CCN(CCCCCn2nc(-n3ccnc3)ccc2=O)CC1 | 0.2
17 | COc1ccc(Cl)cc1N1CCN(CCN2C(=O)C3Sc4ccccc4C3N=C2C)CC1 (stereo not given) | 0.5
18 | COc1ccccc1N1CCN(CCN2C(=O)C3Sc4ccccc4C3N(C)C2=O)CC1 (stereo not given) | 0.1
19 | COc1ccccc1N1CCN(CCN2C(=O)C3Sc4ccccc4C3N=C2C)CC1 (stereo not given) | 0.5
20 | COc1ccccc1N1CCN(CCCN2C(=O)NC3c4ccccc4NC3C2=O)CC1 (stereo not given) | 0.1
21 | COc1ccccc1N1CCN(CCCCCCCn2nc(-n3ccc4ccccc43)ccc2=O)CC1 | 0.2
22 | COc1ccccc1N1CCN(CCN2C(=O)NC3c4ccccc4N(C)C3C2=O)CC1 (stereo not given) | 0.1
23 | COc1ccccc1N1CCN(C(C)CN2C(=O)NC3c4ccccc4OC3C2=O)CC1 (stereo not given) | 0.1

Row | SMILES | Ki [nM]
24 | COc1ccccc1N1CCN(CCCN2C(=O)C3Nc4ccccc4C3N(C)C2=O)CC1 (stereo not given) | 0.1
25 | COc1ccccc1N1CCN(CCN2C(=O)C3Nc4ccccc4C3N(C)C2=O)CC1 (stereo not given) | 0.1
26 | COc1ccccc1N1CCN(CCN2C(=O)C3C(c4ccccc4N3C)N(C)C2=O)CC1 (stereo not given) | 0.1
27 | O=c1ccc(-n2ccnc2)nn1CCCN1CCN(c2ccccc2Cl)CC1 | 0.2
28 | COc1ccccc1N1CCN(C(C)CN2C(=O)C3Oc4ccccc4C3N(C)C2=O)CC1 (stereo not given) | 0.1
29 | O=c1ccc(-n2cnc3ccccc32)nn1CCCCCCCN1CCN(c2ccccc2Cl)CC1 | 0.2
30 | COc1ccccc1N1CCN(CCCN2C(=O)C3Sc4ccccc4C3N(C)C2=O)CC1 (stereo not given) | 0.1
31 | COC(=O)CN1C(=O)N(CC(O)CN2CCN(c3ccccc3OC)CC2)C(c2ccccc2)(c2ccccc2)C1=O (stereo not given) | 198
32 | COc1ccccc1N1CCN(C(C)CCN2C(=O)C3C(c4ccccc4N3C)N(C)C2=O)CC1 (stereo not given) | 0.1
33 | COc1ccccc1N1CCN(C(C)CCN2C(=O)NC3c4ccccc4N(C)C3C2=O)CC1 (stereo not given) | 0.1
34 | COc1ccccc1N1CCN(C(C)CCN2C(=O)C3Oc4ccccc4C3N(C)C2=O)CC1 (stereo not given) | 0.1
35 | COc1ccccc1N1CCN(CCN2C(=O)NC3c4ccccc4OC3C2=O)CC1 (stereo not given) | 0.1
36 | COc1ccccc1N1CCN(CCCN2C(=O)NC3c4ccccc4SC3C2=O)CC1 (stereo not given) | 0.1
37 | COc1ccccc1N1CCN(CCCN2C(=O)NC3c4ccccc4OC3C2=O)CC1 (stereo not given) | 0.1
38 | COc1ccccc1N1CCN(C(C)CCN2C(=O)NC3c4ccccc4OC3C2=O)CC1 (stereo not given) | 0.1
39 | COc1ccccc1N1CCN(C(C)CN2C(=O)NC3c4ccccc4SC3C2=O)CC1 (stereo not given) | 0.1
40 | COc1ccccc1N1CCN(C(C)CCN2C(=O)NC3c4ccccc4NC3C2=O)CC1 (stereo not given) | 0.1
41 | COc1ccccc1N1CCN(CCN2C(=O)C3Oc4ccccc4C3N(C)C2=O)CC1 (stereo not given) | 0.1

The remaining lines, values ahead:

Row | Ki [nM] | SMILES
42 | 0.05 | CCOc1ccccc1N1CCN(CCCCCCCn2ncc(N3CCN(CCOc4ccccc4OC)CC3)c(Cl)c2=O)CC1
43 | 0.1 | COc1ccccc1N1CCN(C(C)CN2C(=O)C3C(c4ccccc4N3C)N(C)C2=O)CC1 (stereo not given)
44 | 0.05 | CCOc1ccccc1N1CCN(CCCn2ncc(N3CCN(CCOc4ccccc4OC)CC3)c(Cl)c2=O)CC1
45 | 0.05 | COc1ccccc1OCCN1CCN(c2cnn(CCCCCN3CCN(c4ccccc4OC(C)C)CC3)c(=O)c2Cl)CC1
46 | 0.1 | COc1ccccc1N1CCN(CCCN2C(=O)C3C(c4ccccc4N3C)N(C)C2=O)CC1 (stereo not given)
47 | 0.1 | COc1ccccc1N1CCN(C(C)CCN2C(=O)C3Sc4ccccc4C3N(C)C2=O)CC1 (stereo not given)
48 | 0.1 | COc1ccccc1N1CCN(CCN2C(=O)NC3c4ccccc4NC3C2=O)CC1 (stereo not given)
49 | 0.1 | COc1ccccc1N1CCN(CCN2C(=O)NC3c4ccccc4SC3C2=O)CC1 (stereo not given)
50 | 0.05 | CCOc1ccccc1OCCN1CCN(c2cnn(CCCCN3CCN(c4ccccc4OC)CC3)c(=O)c2Cl)CC1
51 | 0.05 | CCOc1ccccc1OCCN1CCN(c2cnn(CCCCCN3CCN(c4ccccc4OC)CC3)c(=O)c2Cl)CC1
52 | 0.05 | COc1ccccc1OCCN1CCN(c2cnn(CCCCCCCN3CCN(c4ccccc4OC)CC3)c(=O)c2Cl)CC1
53 | 0.1 | COc1ccccc1N1CCN(C(C)CN2C(=O)NC3c4ccccc4N(C)C3C2=O)CC1 (stereo not given)
54 | 0.1 | COc1ccccc1N1CCN(C(C)CN2C(=O)NC3c4ccccc4NC3C2=O)CC1 (stereo not given)
55 | 0.05 | CCOc1ccccc1N1CCN(CCCCCCn2ncc(N3CCN(CCOc4ccccc4OC)CC3)c(Cl)c2=O)CC1
56 | 0.1 | COc1ccccc1N1CCN(C(C)CCN2C(=O)C3Nc4ccccc4C3N(C)C2=O)CC1 (stereo not given)
57 | 0.05 | CCOc1ccccc1OCCN1CCN(c2cnn(CCCCCCN3CCN(c4ccccc4OCC)CC3)c(=O)c2Cl)CC1
58 | 0.05 | CCOc1ccccc1OCCN1CCN(c2cnn(CCCN3CCN(c4ccccc4OC)CC3)c(=O)c2Cl)CC1
59 | 0.1 | COc1ccccc1N1CCN(CCCN2C(=O)C3Oc4ccccc4C3N(C)C2=O)CC1 (stereo not given)
60 | 0.05 | COc1ccccc1OCCN1CCN(c2cnn(CCN3CCN(c4ccccc4OC)CC3)c(=O)c2Cl)CC1
61 | 0.05 | CCOc1ccccc1OCCN1CCN(c2cnn(CCCCCN3CCN(c4ccccc4OC(C)C)CC3)c(=O)c2Cl)CC1
62 | 0.05 | CCOc1ccccc1OCCN1CCN(c2cnn(CCN3CCN(c4ccccc4OC(C)C)CC3)c(=O)c2Cl)CC1
63 | 0.05 | CCOc1ccccc1OCCN1CCN(c2cnn(CCCCCCN3CCN(c4ccccc4OC(C)C)CC3)c(=O)c2Cl)CC1
64 | 0.05 | COc1ccccc1OCCN1CCN(c2cnn(CCCCCN3CCN(c4ccccc4OC)CC3)c(=O)c2Cl)CC1

Row | Ki [nM] | SMILES
65 | 0.05 | COc1ccccc1OCCN1CCN(c2cnn(CCCN3CCN(c4ccccc4OC)CC3)c(=O)c2Cl)CC1
66 | 0.05 | CCOc1ccccc1OCCN1CCN(c2cnn(CCCCCN3CCN(c4ccccc4OCC)CC3)c(=O)c2Cl)CC1
67 | 0.05 | CCOc1ccccc1OCCN1CCN(c2cnn(CCCCN3CCN(c4ccccc4OC(C)C)CC3)c(=O)c2Cl)CC1
68 | 0.05 | COc1ccccc1OCCN1CCN(c2cnn(CCCCN3CCN(c4ccccc4OC(C)C)CC3)c(=O)c2Cl)CC1
69 | 0.05 | CCOc1ccccc1OCCN1CCN(c2cnn(CCCN3CCN(c4ccccc4OCC)CC3)c(=O)c2Cl)CC1
70 | 0.05 | COc1ccccc1OCCN1CCN(c2cnn(CCCCCCN3CCN(c4ccccc4OC(C)C)CC3)c(=O)c2Cl)CC1
71 | 0.05 | COc1ccccc1OCCN1CCN(c2cnn(CCCCCCCN3CCN(c4ccccc4OC(C)C)CC3)c(=O)c2Cl)CC1
72 | 0.05 | COc1ccccc1OCCN1CCN(c2cnn(CCCN3CCN(c4ccccc4OC(C)C)CC3)c(=O)c2Cl)CC1
73 | 0.05 | CCOc1ccccc1N1CCN(CCCCCn2ncc(N3CCN(CCOc4ccccc4OC)CC3)c(Cl)c2=O)CC1
74 | 0.05 | CCOc1ccccc1OCCN1CCN(c2cnn(CCCN3CCN(c4ccccc4OC(C)C)CC3)c(=O)c2Cl)CC1
75 | 0.05 | COc1ccccc1OCCN1CCN(c2cnn(CCN3CCN(c4ccccc4OC(C)C)CC3)c(=O)c2Cl)CC1
76 | 0.05 | COc1ccccc1N1CCN(CCCCCCCn2ncc(N3CCN(CC4COc5ccccc5O4)CC3)c(Cl)c2=O)CC1 (stereo not given)
77 | 0.05 | CCOc1ccccc1OCCN1CCN(c2cnn(CCCCCCCN3CCN(c4ccccc4OC)CC3)c(=O)c2Cl)CC1
78 | 0.05 | CCOc1ccccc1OCCN1CCN(c2cnn(CCCCCCCN3CCN(c4ccccc4OCC)CC3)c(=O)c2Cl)CC1
79 | 0.05 | CCOc1ccccc1OCCN1CCN(c2cnn(CCN3CCN(c4ccccc4OC)CC3)c(=O)c2Cl)CC1
80 | 0.05 | CCOc1ccccc1N1CCN(CCCCn2ncc(N3CCN(CCOc4ccccc4OC)CC3)c(Cl)c2=O)CC1
81 | 0.05 | CCOc1ccccc1OCCN1CCN(c2cnn(CCCCCCN3CCN(c4ccccc4OC)CC3)c(=O)c2Cl)CC1
82 | 0.05 | CCOc1ccccc1OCCN1CCN(c2cnn(CCN3CCN(c4ccccc4OCC)CC3)c(=O)c2Cl)CC1
83 | 0.05 | COc1ccccc1OCCN1CCN(c2cnn(CCCCN3CCN(c4ccccc4OC)CC3)c(=O)c2Cl)CC1
84 | 0.05 | CCOc1ccccc1OCCN1CCN(c2cnn(CCCCN3CCN(c4ccccc4OCC)CC3)c(=O)c2Cl)CC1
85 | 0.05 | COc1ccccc1OCCN1CCN(c2cnn(CCCCCCN3CCN(c4ccccc4OC)CC3)c(=O)c2Cl)CC1
86 | 0.05 | CCOc1ccccc1OCCN1CCN(c2cnn(CCCCCCCN3CCN(c4ccccc4OC(C)C)CC3)c(=O)c2Cl)CC1
87 | 0.05 | CCOc1ccccc1N1CCN(CCn2ncc(N3CCN(CCOc4ccccc4OC)CC3)c(Cl)c2=O)CC1

Species: Rattus norvegicus
Test: Selectivity of Ki for alpha-2-adrenoceptor to Ki for alpha-1-adrenoceptor in Wistar rat cerebral cortex membrane
Type: tissue-based

Row | Ratio Ki | SMILES
88 | 4.32 | COC(=O)C(C)N1C(=O)N(CC(O)CN2CCN(c3ccccc3OC)CC2)C(c2ccccc2)(c2ccccc2)C1=O (stereo not given)
89 | 4.04 | COC(=O)CN1C(=O)N(CC(O)CN2CCN(c3ccccc3OC)CC2)C(c2ccccc2)(c2ccccc2)C1=O (stereo not given)
90 | 4.4 | CCOc1ccccc1N1CCN(CC(O)CN2C(=O)N(C)C(=O)C2(c2ccccc2)c2ccccc2)CC1 (stereo not given)
